Measurements published in PMC10692386 (Acta Pharmaceutica Sinica. B, 2023).

Assays:
WT HIV-1 = test: Anti-HIV-1 activity in MT-4 cells infected with HIV-1; assay type: cell-based; conditions: for EC50: Human immunodeficiency virus 1, MT4; for SI: selectivity index, the ratio of CC50/EC50, WT HIV-1
[1] = Cytotoxicity in mock-infected MT-4 cell cultures; assay type: cell-based; conditions: human, mock-infected MT-4 cells
HIV-1 mutant L100I = test: Anti-HIV-1 efficacy against mutant L100I in MT-4 cells; assay type: cell-based; conditions: Human immunodeficiency virus 1, MT4, read-out: EC50 L100I
Method in brief: (§1)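 MT-4 cells were infected with HIV-1 RT mutant strains. EC50 was the concentration giving 50% protection against viral cytopathicity, averaged from at least three independent experiments. Cytotoxicity in mock-infected cultures was read by MTT.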

HIV-1 mutant K103N = test: Anti-HIV-1 efficacy against mutant K103N in MT-4 cells; assay type: cell-based; conditions: Human immunodeficiency virus 1, MT4, read-out: EC50 K103N
Method in brief: as §1

HIV-1 mutant Y181C = test: Anti-HIV-1 efficacy against mutant Y181C in MT-4 cells; assay type: cell-based; conditions: Human immunodeficiency virus 1, MT4, read-out: EC50 Y181C
Method in brief: as §1

HIV-1 mutant Y188L = test: Anti-HIV-1 efficacy against mutant Y188L in MT-4 cells; assay type: cell-based; conditions: Human immunodeficiency virus 1, MT4, read-out: EC50 Y188L
Method in brief: as §1

HIV-1 mutant E138K = test: Anti-HIV-1 efficacy against mutant E138K in MT-4 cells; assay type: cell-based; conditions: Human immunodeficiency virus 1, MT4, read-out: EC50 E138K
Method in brief: as §1

[2] = tested on: HIV-1 mutant K103N + Y181C; test: Anti-HIV-1 efficacy against mutant K103N + Y181C in MT-4 cells; assay type: cell-based; conditions: Human immunodeficiency virus 1, MT4, read-out: EC50 K103N + Y181C
Method in brief: as §1

WT HIV-1 RT = WT HIV-1 RT (Human immunodeficiency virus type 1 group M subtype B, UniProt P03366); test: Inhibition of WT HIV-1 RT; assay type: biochemical
CYP2D6 = CYP2D6 (Homo sapiens, UniProt P10635); test: Cytochrome P450 inhibition assay, CYP2D6; assay type: in vitro ADME
Sequence of CYP2D6 (P10635 whole entry): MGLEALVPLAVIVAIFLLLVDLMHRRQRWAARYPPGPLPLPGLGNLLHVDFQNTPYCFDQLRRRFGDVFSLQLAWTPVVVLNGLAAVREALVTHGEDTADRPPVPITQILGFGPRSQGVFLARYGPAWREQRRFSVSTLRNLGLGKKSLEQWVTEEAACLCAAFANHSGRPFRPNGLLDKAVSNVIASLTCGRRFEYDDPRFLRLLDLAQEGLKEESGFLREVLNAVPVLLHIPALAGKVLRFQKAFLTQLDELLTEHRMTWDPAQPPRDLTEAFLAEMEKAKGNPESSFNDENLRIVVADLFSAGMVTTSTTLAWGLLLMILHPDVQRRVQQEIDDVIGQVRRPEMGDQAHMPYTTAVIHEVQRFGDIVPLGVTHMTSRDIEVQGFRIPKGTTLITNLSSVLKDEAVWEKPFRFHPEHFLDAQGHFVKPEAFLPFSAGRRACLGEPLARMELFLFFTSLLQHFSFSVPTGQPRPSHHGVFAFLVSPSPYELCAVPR

Cn1c(Cn2ccc(C(F)(F)F)c(Oc3cncc(Cl)c3)c2=O)n[nH]c1=O [7a]
EC50 (WT HIV-1): 0.55 ± 0.23 µM
SI (WT HIV-1): >563
CC50 [1]: > 311 µM
EC50 (HIV-1 mutant L100I): 0.93 ± 0.51 µM
EC50 (HIV-1 mutant K103N): 1.22 ± 0.56 µM
EC50 (HIV-1 mutant Y181C): 1.79 ± 0.58 µM
EC50 (HIV-1 mutant Y188L): 122 ± 62.1 µM
EC50 (HIV-1 mutant E138K): 0.61 ± 0.04 µM
EC50 [2]: 18.3 ± 11.4 µM
IC50 (WT HIV-1 RT): 1.14 ± 0.043 µM

Cc1cc(Oc2c(C(F)(F)F)ccn(Cc3n[nH]c(=O)n3C)c2=O)c2cccc(F)c2n1 [7aa]
EC50 (WT HIV-1): > 220 µM
SI (WT HIV-1): <1
CC50 [1]: 220 ± 44.4 µM

Cc1cc(Oc2c(C(F)(F)F)ccn(Cc3n[nH]c(=O)n3C)c2=O)c2cccc(C)c2n1 [7ac]
EC50 (WT HIV-1): > 151 µM
SI (WT HIV-1): <1
CC50 [1]: 151 ± 27.9 µM

Cc1cc(Oc2c(C(F)(F)F)ccn(Cc3n[nH]c(=O)n3C)c2=O)c2cc(F)c(Cl)cc2n1 [7ae]
EC50 (WT HIV-1): 11.7 ± 9.1 µM
SI (WT HIV-1): 7.92
CC50 [1]: 92.9 ± 44 µM

Cc1cc(Oc2c(C(F)(F)F)ccn(Cc3n[nH]c(=O)n3C)c2=O)c2c(Cl)c(F)ccc2n1 [7af]
EC50 (WT HIV-1): 33.3 ± 9.61 µM
SI (WT HIV-1): 2.45
CC50 [1]: 81.5 ± 11.7 µM

Cn1c(Cn2ccc(C(F)(F)F)c(Oc3cnc4ccccc4c3)c2=O)n[nH]c1=O [7ag]
EC50 (WT HIV-1): > 250 µM
SI (WT HIV-1): >1
CC50 [1]: > 250 µM

Cn1c(Cn2ccc(C(F)(F)F)c(Oc3ccc4ncccc4c3)c2=O)n[nH]c1=O [7ah]
EC50 (WT HIV-1): 252 ± 5.75 µM
SI (WT HIV-1): >1
CC50 [1]: > 299 µM

Cn1c(Cn2ccc(C(F)(F)F)c(Oc3ccc4cnccc4c3)c2=O)n[nH]c1=O [7ai]
EC50 (WT HIV-1): 11.2 ± 2.83 µM
SI (WT HIV-1): >27
CC50 [1]: > 299 µM

Cn1c(Cn2ccc(C(F)(F)F)c(Oc3cc(Cl)c4ncccc4c3)c2=O)n[nH]c1=O [7ak]
EC50 (WT HIV-1): > 192 µM
SI (WT HIV-1): <1
CC50 [1]: 192 ± 42.9 µM

Cn1c(Cn2ccc(C(F)(F)F)c(Oc3ccc4nc(Cl)ccc4c3)c2=O)n[nH]c1=O [7al]
EC50 (WT HIV-1): 46.7 ± 12.5 µM
SI (WT HIV-1): 3.68
CC50 [1]: 172 ± 44.9 µM

Cn1c(Cn2ccc(C(F)(F)F)c(Oc3ccc4cccnc4c3Br)c2=O)n[nH]c1=O [7am]
EC50 (WT HIV-1): > 164 µM
SI (WT HIV-1): <1
CC50 [1]: 164 ± 25.5 µM

Cn1c(Cn2ccc(C(F)(F)F)c(Oc3cccnc3Cl)c2=O)n[nH]c1=O [7b]
EC50 (WT HIV-1): 4.27 ± 0.75 µM
SI (WT HIV-1): 67.97
CC50 [1]: 290 ± 24.1 µM

Cn1c(Cn2ccc(C(F)(F)F)c(Oc3ccc(Cl)nc3)c2=O)n[nH]c1=O [7c]
EC50 (WT HIV-1): 35.6 ± 10.3 µM
SI (WT HIV-1): >9
CC50 [1]: > 311 µM

Cn1c(Cn2ccc(C(F)(F)F)c(Oc3cnc(Cl)c(Cl)c3)c2=O)n[nH]c1=O [7d]
EC50 (WT HIV-1): 2.02 ± 0.88 µM
SI (WT HIV-1): 122.98
CC50 [1]: 248 ± 28.2 µM

Cn1c(Cn2ccc(C(F)(F)F)c(Oc3cncc(Br)c3)c2=O)n[nH]c1=O [7e]
EC50 (WT HIV-1): 0.49 ± 0.12 µM
SI (WT HIV-1): >573
CC50 [1]: > 280 µM
EC50 (HIV-1 mutant L100I): 0.68 ± 0.22 µM
EC50 (HIV-1 mutant K103N): 0.95 ± 0.27 µM
EC50 (HIV-1 mutant Y181C): 0.85 ± 0.15 µM
EC50 (HIV-1 mutant Y188L): 39 ± 5.33 µM
EC50 (HIV-1 mutant E138K): 0.62 ± 0.22 µM
EC50 [2]: 12.3 ± 8.12 µM
IC50 (WT HIV-1 RT): 0.74 ± 0.03 µM

Cn1c(Cn2ccc(C(F)(F)F)c(Oc3cccnc3Br)c2=O)n[nH]c1=O [7f]
EC50 (WT HIV-1): 4.44 ± 0.94 µM
SI (WT HIV-1): 61.07
CC50 [1]: 270.9 ± 1.77 µM

Cn1c(Cn2ccc(C(F)(F)F)c(Oc3ccc(Br)nc3)c2=O)n[nH]c1=O [7g]
EC50 (WT HIV-1): 197 ± 58.9 µM
SI (WT HIV-1): >1
CC50 [1]: > 280 µM

Cc1cncc(Oc2c(C(F)(F)F)ccn(Cc3n[nH]c(=O)n3C)c2=O)c1 [7h]
EC50 (WT HIV-1): 0.53 ± 0.16 µM
SI (WT HIV-1): >616
CC50 [1]: > 328 µM
EC50 (HIV-1 mutant L100I): 0.55 ± 0.33 µM
EC50 (HIV-1 mutant K103N): 1.2 ± 0.18 µM
EC50 (HIV-1 mutant Y181C): 1.78 ± 0.1 µM
EC50 (HIV-1 mutant Y188L): 196 ± 12.1 µM
EC50 (HIV-1 mutant E138K): 0.77 ± 0.04 µM
EC50 [2]: 16.1 ± 7.33 µM
IC50 (WT HIV-1 RT): 1.03 ± 0.14 µM

Cc1ncccc1Oc1c(C(F)(F)F)ccn(Cc2n[nH]c(=O)n2C)c1=O [7i]
EC50 (WT HIV-1): 6.76 ± 1.07 µM
SI (WT HIV-1): >49
CC50 [1]: > 328 µM

Cc1ccc(Oc2c(C(F)(F)F)ccn(Cc3n[nH]c(=O)n3C)c2=O)cn1 [7j]
EC50 (WT HIV-1): 21.1 ± 5 µM
CC50 [1]: > 328 µM

Cc1ccncc1Oc1c(C(F)(F)F)ccn(Cc2n[nH]c(=O)n2C)c1=O [7k]
EC50 (WT HIV-1): 1.53 ± 0.25 µM
SI (WT HIV-1): >214
CC50 [1]: > 328 µM

Cc1ccc(Oc2c(C(F)(F)F)ccn(Cc3n[nH]c(=O)n3C)c2=O)c(Br)n1 [7l]
EC50 (WT HIV-1): > 250 µM
SI (WT HIV-1): <1
CC50 [1]: 253 ± 16.8 µM

Cc1ccc(Oc2c(C(F)(F)F)ccn(Cc3n[nH]c(=O)n3C)c2=O)c(C)n1 [7m]
EC50 (WT HIV-1): > 250 µM
SI (WT HIV-1): <1
CC50 [1]: > 250 µM

CCc1nc(C)ccc1Oc1c(C(F)(F)F)ccn(Cc2n[nH]c(=O)n2C)c1=O [7n]
EC50 (WT HIV-1): > 250 µM
CC50 [1]: 299 ± 3.74 µM

Cc1cc(Oc2c(C(F)(F)F)ccn(Cc3n[nH]c(=O)n3C)c2=O)cnc1Br [7o]
EC50 (WT HIV-1): 1.27 ± 0.36 µM
SI (WT HIV-1): >214
CC50 [1]: > 272 µM

Cc1cc(Oc2c(C(F)(F)F)ccn(Cc3n[nH]c(=O)n3C)c2=O)cnc1F [7p]
EC50 (WT HIV-1): 1.46 ± 0.54 µM
CC50 [1]: > 250 µM

COc1cncc(Oc2c(C(F)(F)F)ccn(Cc3n[nH]c(=O)n3C)c2=O)c1 [7q]
EC50 (WT HIV-1): 7.33 ± 5.03 µM
SI (WT HIV-1): >43
CC50 [1]: > 250 µM

Cn1c(Cn2ccc(C(F)(F)F)c(Oc3ccc(C(F)(F)F)nc3)c2=O)n[nH]c1=O [7r]
EC50 (WT HIV-1): > 250 µM
SI (WT HIV-1): >1
CC50 [1]: > 250 µM

Cn1c(Cn2ccc(C(F)(F)F)c(Oc3cccnc3)c2=O)n[nH]c1=O [7s]
EC50 (WT HIV-1): 1.22 ± 0.24 µM
SI (WT HIV-1): >278
CC50 [1]: > 367 µM

Cc1ncc(Oc2c(C(F)(F)F)ccn(Cc3n[nH]c(=O)n3C)c2=O)cn1 [7t]
EC50 (WT HIV-1): > 250 µM
SI (WT HIV-1): >1
CC50 [1]: > 250 µM

Cn1c(Cn2ccc(C(F)(F)F)c(Oc3cncc4ccccc34)c2=O)n[nH]c1=O [7u]
EC50 (WT HIV-1): 0.89 ± 0.23 µM
SI (WT HIV-1): 309.52
CC50 [1]: 277 ± 10.1 µM
EC50 (HIV-1 mutant L100I): 0.5 ± 0.22 µM
EC50 (HIV-1 mutant K103N): 3.01 ± 1.42 µM
EC50 (HIV-1 mutant Y181C): 1.56 ± 0.49 µM
EC50 (HIV-1 mutant Y188L): > 250 µM
EC50 (HIV-1 mutant E138K): 0.9 ± 0.29 µM
EC50 [2]: 34 ± 13 µM
IC50 (WT HIV-1 RT): 4.38 ± 0.35 µM

Cn1c(Cn2ccc(C(F)(F)F)c(Oc3cccc4ncccc34)c2=O)n[nH]c1=O [7v]
EC50 (WT HIV-1): 4.48 ± 1.24 µM
SI (WT HIV-1): 62.10
CC50 [1]: 278 ± 18.6 µM

Cn1c(Cn2ccc(C(F)(F)F)c(Oc3cccc4ccncc34)c2=O)n[nH]c1=O [7x]
EC50 (WT HIV-1): 1.23 ± 0.28 µM
SI (WT HIV-1): >244
CC50 [1]: > 299 µM

Cn1c(Cn2ccc(C(F)(F)F)c(Oc3cccc4nccnc34)c2=O)n[nH]c1=O [7y]
EC50 (WT HIV-1): 8.07 ± 1.41 µM
SI (WT HIV-1): 27.30
CC50 [1]: 220 ± 35.5 µM

Cc1cc(Oc2c(C(F)(F)F)ccn(Cc3n[nH]c(=O)n3C)c2=O)c2ccccc2n1 [7z]
EC50 (WT HIV-1): > 233 µM
SI (WT HIV-1): <1
CC50 [1]: 233 ± 32.1 µM

Cn1c(Cn2ccc(C(F)(F)F)c(Oc3cc(Cl)cc(C#N)c3)c2=O)n[nH]c1=O [DOR, doravirine, reference compound]
EC50 (WT HIV-1): 0.013 ± 0.004 µM
CC50 [1]: 293.24 ± 0.17 µM
EC50 (HIV-1 mutant L100I): 0.0066 ± 0.0017 µM
EC50 (HIV-1 mutant K103N): 0.042 ± 0.0013 µM
EC50 (HIV-1 mutant Y181C): 0.025 ± 0.0023 µM
EC50 (HIV-1 mutant Y188L): 0.5 ± 0.15 µM
EC50 (HIV-1 mutant E138K): 0.0075 ± 0.0026 µM
EC50 [2]: 0.142 ± 0.057 µM
IC50 (WT HIV-1 RT): 0.044 ± 0.005 µM

COc1ccc2c(c1)[C@]13CCCC[C@@H]1[C@H](C2)N(C)CC3 [Dextromethorphan, reference compound]
IC50 (CYP2D6): 0.0482 µM

Cc1cc(C#N)cc(C)c1Oc1nc(Nc2ccc(C#N)cc2)nc(N)c1Br [ETR, etravirine, reference compound]
EC50 (WT HIV-1): 0.0029 ± 0.002 µM
SI (WT HIV-1): >1600
CC50 [1]: > 4.6 µM
EC50 (HIV-1 mutant L100I): 0.006 ± 0.004 µM
EC50 (HIV-1 mutant K103N): 0.002 µM
EC50 (HIV-1 mutant Y181C): 0.019 ± 0.009 µM
EC50 (HIV-1 mutant Y188L): 0.018 ± 0.008 µM
EC50 (HIV-1 mutant E138K): 0.006 ± 0.001 µM
EC50 [2]: 0.031 ± 0.009 µM
